The text below walks through data of ChEMBL document CHEMBL1212721, “Mechanistic and structural insights into the proteolytic activation of Vibrio cholerae MARTX toxin” (Nat Chem Biol, 2009).

The structures appear in SMILES notation. Calls of active or inactive are those of the source. The rule behind the calls is not given here.

Test [1] deals with Vibrio cholerae. Kind of test: Inhibition of Vibrio cholerae recombinant MARTX toxin (3391-3650) cysteine protease domain autoprocessing assessed as concentration of InsP6 required to activate half maximal cleavage of the enzyme at 10 uM by Coomassie staining based SDS-PAGE method. An outline of the steps: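 N-terminally His6-tagged CPD (aa 3391–3650, 1 µM) in 60 mM NaCl, 20 mM Tris pH 7.5, 250 mM sucrose was pretreated with 10 µM inhibitor for 30 min at room temperature. InsP6 was added across a concentration range, followed by 1 h at 37°C. Samples were run on SDS-PAGE with Coomassie staining and densitometry. Cleaved/total fraction was plotted against InsP6 and fitted with a Michaelis-Menten function to give AC50(I). Triplicates.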

Test [2] deals with Vibrio cholerae. The test is described as follows: Inhibition of Vibrio cholerae recombinant MARTX toxin (3391-3650) cysteine protease domain autoprocessing assessed as reduction of GTPgamma-S-induced activation of protease activity at 100 uM after 15 mins by Coomassie staining based SDS-PAGE method. An outline of the steps: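 His6-tagged CPD (aa 3391–3650, 1 µM) in 60 mM NaCl, 20 mM Tris pH 7.5, 250 mM sucrose was preincubated with 100 µM inhibitor (30 min at room temperature per Methods; 15 min per legend). GTPγS was then added to 200 µM final to trigger autoprocessing, 2 h at 37°C. Read-out was 15% SDS-PAGE with Coomassie staining. Screen run in triplicate; hits confirmed in a secondary screen.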

Test [3] has as its system Vibrio cholerae. Kind of test: Inhibition of MARTX toxin cysteine protease domain autoprocessing at Leu3099 residue in wild type Vibrio cholerae at >50 uM by Western blot. An outline of the steps:
(§1)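 Culture supernatants were TCA-precipitated and resolved by SDS-PAGE. Western blot with a polyclonal anti-CPD antibody read out MARTX_Vc processing, seen as accumulation of unprocessed toxin (~460 kDa) compared with untreated wild-type supernatants.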
A general note: Immunoblotting shows a protein as a band on a membrane.

In test [4] the test system is Vibrio cholerae. The test is described as follows: Inhibition of MARTX toxin cysteine protease domain autoprocessing at Leu3441 residue in wild type Vibrio cholerae at 100 uM by Western blot. An outline of the steps: as §1
The subject of test [5] is HFF. Kind of test: Inhibition of Vibrio cholerae MARTX toxin cysteine protease domain autoprocessing assessed as assessed as reduction in actin cross linking in HFF cells at 50 uM pretreated for 15 before Vibrio cholerae supernatants addition by Western blot. It is filed as cell-based.
Test [6] deals with HFF. Kind of test: Inhibition of MARTX toxin cysteine protease domain autoprocessing in Vibrio cholerae assessed as assessed as reduction in actin cross linking in HFF cells exposed to Vibrio cholerae supernatants pretreated at 50 uM for 15 mins by Western blot. It is filed as cell-based.
Test [7] has as its system Vibrio cholerae. The test is described as follows: Inhibition of MARTX toxin cysteine protease domain autoprocessing in wild type Vibrio cholerae by Western blot. An outline of the steps: as §1

As for `CCOC(=O)[C@@H]1O[C@H]1C(=O)N(CC(C)C)NC(=O)OCc1ccccc1` (relative stereo), the Activity in the test with Vibrio cholerae [1] came out at 1.1 nM. The inhibition result in the test on Vibrio cholerae [2] was “Active”.

`CCOC(=O)[C@H]1O[C@@H]1C(=O)N(CC(C)C)NC(=O)[C@H](CC(C)C)NC(C)=O`: the Activity in the test on Vibrio cholerae [1] turned out to be 21 nM. The inhibition entry with Vibrio cholerae [2] was “Active”.

Regarding `Cc1cccc(C)c1C(=O)OCC(=O)[C@H](CC(C)C)NC(=O)[C@H](C)NC(=O)OCc1ccccc1`, the Activity with Vibrio cholerae [1] worked out at 187 nM. Also, in the test with Vibrio cholerae [2], the inhibition result was “Active”.

For the molecule `Cc1cccc(C)c1C(=O)OCC(=O)[C@H](CC(C)C)NC(=O)[C@H](C)NC(=O)[C@H](CCC(=O)O)NC(=O)OCc1ccccc1`, the inhibition entry in the test with Vibrio cholerae [3], in the test on HFF [6] and with Vibrio cholerae [2] was “Active” each time. Besides, the inhibition entry in the test with Vibrio cholerae [4] and in the test with HFF [5] was “inactive” each time. The Activity in the test on Vibrio cholerae [1] came out at 529 nM. For the same molecule, in the test with Vibrio cholerae [7], the inhibition result is “Dose-dependent effect”.

For the molecule `CCOC(=O)[C@H]1O[C@@H]1C(=O)N(CC(C)C)NC(=O)[C@H](CC(C)C)NC(=O)[C@H](CC(C)C)NC(=O)OCc1ccccc1` (stereo in doubt; 9), the Activity in the test with Vibrio cholerae [1] stood at 74 nM. The inhibition result with Vibrio cholerae [2] was “Active”.

Consider `CC(C)C[C@H](NC(=O)OCc1ccccc1)C(=O)N[C@@H](CC(C)C)C(=O)NN(CC(C)C)C(=O)[C@H]1O[C@@H]1C(=O)O`, for which, in the test with Vibrio cholerae [1], the Activity was determined as 158 nM. Also, the inhibition entry in the test with Vibrio cholerae [2] is “Active”.

Turning to `CCOC(=O)[C@H]1O[C@@H]1C(=O)N(CC(C)C)NC(=O)[C@H](CC(C)C)NC(=O)[C@H](CC(C)C)NC(=O)OCc1ccccc1` (stereo in doubt; 7), the inhibition entry in the test on Vibrio cholerae [3], with HFF [5], in the test on HFF [6] and in the test on Vibrio cholerae [2] was “Active” each time. Moreover, the inhibition entry in the test with Vibrio cholerae [4] is “inactive”. The Activity in the test with Vibrio cholerae [1] was determined as 457 nM. In addition, in the test with Vibrio cholerae [7], the inhibition entry is “Dose-dependent effect”.

Turning to `Cc1cccc(C)c1C(=O)OCC(=O)[C@H](CC(C)C)NC(=O)[C@H](C)NC(=O)[C@H](CCC(=O)O)NC(=O)[C@H](CCCCN)NC(=O)OCc1ccccc1`, the Activity in the test with Vibrio cholerae [1] turned out to be 290 nM. Further, the inhibition result in the test on Vibrio cholerae [2] was “Active”.

With `CCOC(=O)[C@@H]1O[C@H]1C(=O)N(CC(C)C)NC(=O)[C@H](CC(C)C)NC(=O)[C@H](CC(C)C)NC(=O)OCc1ccccc1`, the Activity in the test on Vibrio cholerae [1] stood at 5.2 nM. The inhibition result in the test with Vibrio cholerae [2] was “Active”.

`CCOC(=O)[C@H]1O[C@@H]1C(=O)N(CC(C)C)NC(=O)[C@H](CC(C)C)NC(=O)OCc1ccccc1`: the Activity in the test on Vibrio cholerae [1] is 11 nM. The inhibition entry in the test on Vibrio cholerae [2] is “Active”.
